Experimental data as given in ChEMBL document CHEMBL1148749, “Targeting plague virulence factors: a combined machine learning method and multiple conformational virtual screening for the discovery of Yersinia protein kinase A inhibitors” (J Med Chem, 2007).

How the values were obtained:
[1] = target: Protein kinase C (PKC); experiment: Inhibition of PKC; parameters: species or system Homo sapiens
[2] = Inhibition of MAPK; parameters: species or system Homo sapiens
[3] = Inhibition of Yersinia sp. PKA
Method in brief: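 YpkA kinase activity measured by radiological assay with enzyme at 0.15 μM; IC50 values determined from this assay.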

SMILES	IC50 [1] [µM]	IC50 [2] [µM]	IC50 [3] [µM]
O=C1NC(=O)C(=Cc2ccc(Sc3ccc(Cl)cc3)c([N+](=O)[O-])c2)C(=O)N1	> 200	63	5.87
O=C1c2ccccc2C(=O)c2cc(S(=O)(=O)Nc3cccc([N+](=O)[O-])c3)ccc21	165	> 200	19.8
C=CCN1C(=O)NC(=O)/C(=C/c2ccc(-c3cc([N+](=O)[O-])ccc3Cl)o2)C1=O	205.16	54.5	9.72
O=C1Nc2ccc(Br)cc2/C1=C1/SC(=S)N(c2cccc(Cl)c2)C1=O	> 200	2.45	1.81
